Results on twelve compounds are retold here after ChEMBL document CHEMBL1821725, “Synthesis and biological evaluation of 2',4'- and 3',4'-bridged nucleoside analogues” (Bioorg Med Chem, 2011).

Series [1] deals with CCRF-CEM. Description: Cytotoxicity against human CCRF-CEM cells after 72 hrs by MTT assay. The format is functional, cell-based. In a few lines: (§1)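 Raji and CCRF-CEM cells incubated with compounds for 72 h. Viability read by MTT reduction to formazan, optical density at 570 nm. Data analysed by one-way ANOVA. IC50 taken as concentration giving 50% growth inhibition. Highest concentration tested 10 μM.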

In series [2] the test system is Raji. The series is described as follows: Cytotoxicity against human Raji cells after 72 hrs by MTT assay. Format: functional, cell-based. The method in brief: as §1
The test system of series [3] is Human immunodeficiency virus 1. The series is described as follows: Antiviral activity against HIV1 HxB2 infected in human TZM-bl cells assessed as inhibition of virus neutralization after 48 hrs by luciferase assay. The format is functional, organism-based. As to conditions: Human immunodeficiency virus 1, HxB2, TZM-bl. In a few lines:
(§2)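 Single-round HIV-1 pseudoviruses made in 293T cells and titrated on TZM-bl cells. Virus giving ~1 × 10^6 RLU incubated 1 h at 37 °C with serially diluted samples. TZM-bl cells then plated at 1 × 10^5 per well for 48 h. Read-out: luciferase in cell lysate. IC50 = 50% neutralization. Highest concentration tested 100 μM.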

For series [4], the system named is Human immunodeficiency virus 1. Description: Antiviral activity against HIV1 SF162 infected in human TZM-bl cells assessed as inhibition of virus neutralization after 48 hrs by luciferase assay. The format is functional, organism-based. In a few lines: as §2
Series [5] concerns Escherichia coli. The series is described as follows: Antibacterial activity against Escherichia coli MG1655 after 24 hrs by micro-broth dilution method. The format is functional. The following applies: K-12 substr. MG1655, 24 h. In a few lines: (§3)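 CLSI broth microdilution. Compounds serially diluted in cation-adjusted Mueller Hinton broth. Inoculum from fresh overnight MHA plate scrape, adjusted to 1 × 10^7 CFU/ml, 5 μL added per well. Incubated at 37 °C for 24 h. MIC = lowest concentration with no visible growth; median of at least three independent replicates. Highest concentration tested 64 μM.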

In series [6] the test system is Staphylococcus aureus. Description: Antibacterial activity against Staphylococcus aureus 8325 after 24 hrs by micro-broth dilution method. The format is functional. The following applies: NCTC 8325, 24 h. The method in brief:
as §3

Series [7] relates to CCRF-CEM. Description: Cytotoxicity against human CCRF-CEM cells at 10 uM after 72 hrs by MTT assay. Format: functional, cell-based. In a few lines:
as §1

Series [8] deals with Raji. The series is described as follows: Cytotoxicity against human Raji cells at 10 uM after 72 hrs by MTT assay. The format is functional, cell-based. In a few lines: as §1
The test system of series [9] is Staphylococcus aureus. The series is described as follows: Antibacterial activity against Staphylococcus aureus 8325 at 64 uM after 24 hrs by micro-broth dilution method. The following applies: NCTC 8325. The format is functional. The method in brief: as §3
Series [10] relates to Escherichia coli. The series is described as follows: Antibacterial activity against Escherichia coli MG1655 at 64 uM after 24 hrs by micro-broth dilution method. Format: functional. The following applies: K-12 substr. MG1655. The method in brief:
as §3

The nature of series [11]: Cytotoxicity against human TZM-bl cells at 33 uM after 48 hrs. Format: cell-based.
A short description of series [12]: Cytotoxicity against human MT4 cells. Format: cell-based.
Series [13] deals with Human immunodeficiency virus 1. The series is described as follows: Antiviral activity against HIV1 HxB2 infected in human TZM-bl cells assessed as inhibition of virus neutralization at 100 uM after 48 hrs by luciferase assay. The format is functional, organism-based. The method in brief:
as §2

For series [14], the system named is Human immunodeficiency virus. Description: Antiviral activity against HIV. The format is functional. The following applies: Human immunodeficiency virus 1; read-out: ED50 (the source's name).
Series [15] deals with Human immunodeficiency virus 1. Description: Antiviral activity against HIV1 LAI. The format is functional, organism-based. As to conditions: Human immunodeficiency virus 1, LAI.
The subject of series [16] is Human immunodeficiency virus 1. The series is described as follows: Antiviral activity against HIV1 SF162 infected in human TZM-bl cells assessed as inhibition of virus neutralization at 100 uM after 48 hrs by luciferase assay. Format: functional, organism-based. In a few lines: as §2
Setting [17] is: Human immunodeficiency virus 1, SF162, TZM-bl, 48 h, read-out: IC50.

Each structure is given as a SMILES string. Values after ≈ are worked out from the molar mass of the structure shown. Active and inactive are the calls of the source. The rule behind the calls is not given here.

As to `Nc1nc(Cl)nc2c1ncn2[C@H]1C[C@H](O)[C@@H](CO)O1` [CLADRIBINE], the 50% inhibitory concentration (IC50) in series [1] was 0.5 nM; in series [2], 9 nM.

As to `CN(Cc1ccccc1)c1nc(Cl)nc2c1ncn2[C@@H]1O[C@@]2(CO)CO[C@@H]1[C@@H]2O`, the IC50 turned out to be 24900 nM in series [3] and 27.9 µM in [4] (setting [17]). Moreover, the MIC worked out at 16 µM (≈ 6.69 µg/mL) in [5] and 8 µM (≈ 3.34 µg/mL) in series [6]. In addition, the “growth inhibition (GI)” value in [7] and in series [8] was “inactive” throughout.

Regarding `C=CCc1nc(/C=C/C)c2ncn([C@@H]3O[C@@]4(CO)CO[C@@H]3[C@@H]4OCc3ccccc3)c2n1`, the IC50 in [3] was 2400 nM; in [1], 7600 nM; in [2], 5800 nM; in series [4] (tzm-bl) it was “Not Active”. Moreover, the inhibition entry in series [9] and in [10] was “inactive” each time. Further, in [11], the Activity entry is reported as “Toxic”.

`Cc1cn([C@@H]2O[C@@]3(CO)COC[C@H]3[C@H]2O)c(=O)[nH]c1=O` registered a CC50 in [12] of 0.54 µg/mL (≈ 1.9 µM).

Consider `CCNc1nc(N)c2ncn([C@@H]3O[C@@]4(CO)CO[C@@H]3[C@@H]4OCc3ccccc3)c2n1`, for which the inhibition result in [9], in series [10] and in series [13] was “inactive” in each case. Further, in series [4] (setting [17]), the IC50 was found to be 60 µM. For the same compound, the “growth inhibition (GI)” value in [7] and in [8] was “inactive” each time.

Turning to `Cc1cn([C@@H]2O[C@@]3(CO)CO[C@H]3[C@H]2O)c(=O)[nH]c1=O`, the EC50 in series [14] came to 140 nM.

For `OC[C@@]12CO[C@@H]([C@H](n3cnc4c(NCc5ccccc5)nc(Cl)nc43)O1)[C@@H]2OCc1ccccc1`, the IC50 in series [3] is 2400 nM; in series [4] (setting [17]) it was 7 µM. The inhibition entry in series [9] and in [10] was “inactive” throughout. In addition, the “growth inhibition (GI)” value in series [7] and in [8] was “inactive” throughout.

On to `Cc1cn([C@H]2C[C@H](N=[N+]=[N-])[C@@H](CO)O2)c(=O)[nH]c1=O` [ZIDOVUDINE], for which the IC50 in series [3] came to 37 nM; in [4] (setting [17]), 0.078 µM. In series [14], the EC50 is 1 nM.

As for `CCCCNc1nc(N)c2ncn([C@@H]3O[C@@]4(CO)CO[C@@H]3[C@@H]4OCc3ccccc3)c2n1`, the figures for the IC50 in series [3] and in series [4] (setting [17]) were 28000 nM and 68 µM, respectively. The inhibition result in series [9] and in series [10] was “inactive” each time. The “growth inhibition (GI)” value in series [7] and in series [8] was “inactive” in each case.

The compound `Cc1cn([C@H]2C[C@@H]3COC[C@]3(CO)O2)c(=O)[nH]c1=O` had a CC50 in series [12] of 0.54 µg/mL (≈ 2.01 µM).

As to `Cc1cn([C@@H]2C=CC3(CO)C[C@@H]23)c(=O)[nH]c1=O` (single isomer, unassigned), the EC50 in [15] amounted to 28.8 µM.

Take `O=C(c1ccccc1)N(C(=O)c1ccccc1)c1nc(N(C(=O)c2ccccc2)C(=O)c2ccccc2)c2ncn([C@@H]3O[C@@]4(CO)CO[C@@H]3[C@@H]4OCc3ccccc3)c2n1`: the inhibition result in [9], in series [16], in series [10] and in series [13] was “inactive” each time. The IC50 came to 360 nM in series [1] and 250 nM in series [2].
